Experimental data taken from publication PMC3361572 (Chemistry & biology, 2012).

Columns and labels:
[1] = tested on: brain 2-AG, AA, AEA, PEA, OEA; assay: brain lipid profile of KML29-treated rats; assay type: in vivo, rat; details: 1–40 mg kg^−1 i.p., 4 h
How it was run: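 Wistar rats were given the test compound i.p. (1–40 mg kg−1, saline:emulphor:ethanol 18:1:1 vehicle) or vehicle and killed at 4 h. Brain 2-AG, AA, AEA, PEA and OEA levels were measured. Means ± SEM, n = 3 rats/group, with statistics against vehicle-treated rats.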

FAAH = target: T1, FAAH (Mus musculus, UniProt O08914); assay: AEA substrate assay in mouse brain proteomes; assay type: biochemical
T1 sequence (O08914 1-579): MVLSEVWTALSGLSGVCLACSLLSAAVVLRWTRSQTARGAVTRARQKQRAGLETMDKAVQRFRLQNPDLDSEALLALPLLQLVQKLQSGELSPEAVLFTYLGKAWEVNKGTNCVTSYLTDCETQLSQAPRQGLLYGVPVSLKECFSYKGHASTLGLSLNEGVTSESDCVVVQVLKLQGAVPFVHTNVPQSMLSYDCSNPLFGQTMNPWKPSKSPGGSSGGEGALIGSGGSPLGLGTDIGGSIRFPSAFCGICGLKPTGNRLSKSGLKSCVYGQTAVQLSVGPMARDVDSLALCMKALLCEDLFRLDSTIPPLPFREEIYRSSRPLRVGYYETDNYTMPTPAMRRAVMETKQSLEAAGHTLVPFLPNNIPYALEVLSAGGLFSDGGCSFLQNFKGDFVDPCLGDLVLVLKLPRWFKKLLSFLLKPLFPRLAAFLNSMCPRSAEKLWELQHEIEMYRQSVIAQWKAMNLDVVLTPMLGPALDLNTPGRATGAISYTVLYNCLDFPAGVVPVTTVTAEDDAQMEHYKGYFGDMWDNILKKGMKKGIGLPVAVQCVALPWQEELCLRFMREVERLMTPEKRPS
How it was run: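 Mouse brain proteome was treated with test compound. FAAH activity was read as hydrolysis of AEA substrate. Data are means ± SEM of three independent experiments.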

MAGL [2] = target: T2, MAGL (Rattus norvegicus, UniProt Q8R431); assay: competitive ABPP of brain from KML29-treated rats; assay type: in vivo; details: Wistar rats, 40 mg kg^−1 i.p., 4 h
T2 sequence (Q8R431 1-303): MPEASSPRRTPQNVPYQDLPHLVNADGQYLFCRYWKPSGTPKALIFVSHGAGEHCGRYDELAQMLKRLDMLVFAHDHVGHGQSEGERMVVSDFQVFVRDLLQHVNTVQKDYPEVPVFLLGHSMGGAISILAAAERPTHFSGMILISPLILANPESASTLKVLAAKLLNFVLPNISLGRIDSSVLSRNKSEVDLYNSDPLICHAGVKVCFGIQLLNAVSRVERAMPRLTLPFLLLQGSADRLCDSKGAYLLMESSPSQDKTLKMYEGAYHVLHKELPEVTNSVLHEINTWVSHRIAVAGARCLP
How it was run: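 Wistar rats were injected i.p. with the test compound (1–40 mg kg−1) or vehicle. Vehicle was saline:emulphor:ethanol 18:1:1, with prolonged sonication and mild heating to dissolve. Rats were killed at 4 h. Brain, liver, lung and spleen proteomes were labelled with FP-Rh, separated by SDS-PAGE and scanned for in-gel fluorescence. Inhibition was scored as reduced probe labelling. n = 3 rats/group.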

MAGL [3] = target: T2, MAGL; assay: brain 2-AG hydrolytic activity from KML29-treated rats; assay type: in vivo; details: 4 h
How it was run: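 Wistar rats received the test compound i.p. (1–40 mg kg−1 in saline:emulphor:ethanol 18:1:1) or vehicle and were killed after 4 h. Brain MAGL and FAAH activities were measured as hydrolysis of 2-AG and AEA, respectively. Means ± SEM, n = 3 rats/group, compared with vehicle-treated rats.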

With `O=C(OC(C(F)(F)F)C(F)(F)F)N1CCC(C(O)(c2ccc3c(c2)OCO3)c2ccc3c(c2)OCO3)CC1` [KML29] the “brain AA levels” value [1] was “decrease proportionally with the elevations in 2-AG”, the “brain AEA, PEA, or OEA” value [1] was “without alteration” and the “elevations in brain 2-AG” value [1] was “approximately 10 fold”. For the same compound, the “effect on AEA hydrolysis” value (FAAH) was “did not affect AEA hydrolysis at any concentration tested”, the “inhibition of brain MAGL” value (MAGL [2]) was over 90% and the “decrease of brain 2-AG hydrolytic activity” value (MAGL [3]; 20 mg kg^−1 i.p.) was 50%. For the same compound, the “decrease of brain 2-AG hydrolytic activity” value (MAGL [3]; 40 mg kg^−1 i.p.) was 80%.
